pIC50: −log10 of the molar value. Calls of active or inactive are those of the source. No cut-off for these calls is given here.

This note sets out measurements from ChEMBL document CHEMBL4359898, “Pyrazolo-benzothiazole hybrids: Synthesis, anticancer properties and evaluation of antiangiogenic activity using in vitro VEGFR-2 kinase and in vivo transgenic zebrafish model” (Eur J Med Chem, 2019).

In assay [1] the test system is Danio rerio. Briefly: Antiangiogenic activity in transgenic fli1a:EGFP-tagged zebrafish embryo assessed as reduction in intersegmental vessel sprouting at 0.1 to 1 uM administered from 24 hrs post fertilization and measured after 72 hrs by fluorescence microscopy relative to control. It is filed as functional. Also noted: scale not given: the % may be the effect or the level left. A digest of the protocol: (§1)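 Embryos staged after natural spawning and kept in E3 medium at 28.5 °C. At 1 dpf, 10 embryos per well were placed in E3 containing compound at […] and incubated 72 h at 28.5 °C. Untreated and 1% DMSO vehicle controls were included. Larvae were anaesthetised with 0.01% tricaine and mounted in 1% low-melt agarose. ISVs were imaged in the green channel, and % defective ISVs was counted manually.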

Assay [2] deals with PC-3. Briefly: Inhibition of cell migration in human PC3 cells at 5 uM incubated for 48 hrs by phase contrast microscopy based scratch wound healing assay relative to control. Format: functional. To be noted: PC-3, 48 h. A digest of the protocol: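 Confluent PC-3 monolayers were scratched with a pipette tip to leave lanes about 1 mm wide, and debris was washed off with PBS. Cells were given complete medium alone or medium containing […]. Wounds were imaged by phase contrast at time zero and after 48 h.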

Assay [3] deals with PC-3. Put plainly: Induction of apoptosis in human PC3 cells assessed as viable cells at 5 uM incubated for 48 hrs by annexin V FITC and propidium iodide staining based flow cytometry (reference value: 95 %). Format: functional. To be noted: PC-3, 48 h, read-out: Activity. A digest of the protocol: (§2)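 PC-3 cells at 1 × 10^6 per well were treated 48 h at […]. Cells were trypsinised, washed in PBS and resuspended in annexin binding buffer. Annexin V-FITC and PI were added for 15 min at room temperature. 10000 cells were analysed by flow cytometry and sorted into quadrants as live, early apoptotic, late apoptotic or necrotic.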

Assay [4] relates to HT-29. Briefly: Cytotoxicity against human HT-29 cells assessed as reduction in cell viability incubated for 72 hrs by MTT assay. The settings on record: HT-29, 72 h. (In general: Formazan colour is commonly taken as a measure of viable cells.)
For assay [5], the system named is PC-3. Put plainly: Induction of apoptosis in human PC3 cells assessed as nuclei condensation incubated for 48 hrs by […] staining based fluorescence microscopy. Format: functional, cell-based. A digest of the protocol:
(§3)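 PC-3 cells on coverslips (1 × 10^6 per well) were incubated 48 h with […]. Cells were PBS-washed, 4% paraformaldehyde was added, and they were stained 20 min with […]. After three PBS washes, nuclei were examined by fluorescence microscopy for chromatin condensation and fragmentation.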

The subject of assay [6] is HEK-293T. Put plainly: Cytotoxicity against HEK293T cells assessed as reduction in cell viability incubated for 72 hrs by MTT assay. The settings on record: Homo sapiens.
The test system of assay [7] is PC-3. The settings on record: Homo sapiens, 1 to 5 uM.
Assay [8] concerns PC-3. Briefly: Cytotoxicity against human PC3 cells assessed as reduction in cell viability incubated for 72 hrs by MTT assay. The settings on record: PC-3, 72 h.
In assay [9] the test system is Danio rerio. Briefly: Antiangiogenic activity in transgenic fli1a:EGFP-tagged zebrafish embryo assessed as reduction in intersegmental vessel sprouting at 0.5 uM administered from 24 hrs post fertilization and measured after 72 hrs by fluorescence microscopy relative to control. Also noted: scale not given: the % may be the effect or the level left. It is filed as functional. A digest of the protocol: as §1

The test system of assay [10] is U-87 MG. To be noted: Homo sapiens; U-87MG ATCC.
Assay [11] has as its system Danio rerio. Briefly: Antiangiogenic activity in transgenic fli1a:EGFP-tagged zebrafish embryo assessed as reduction in intersegmental vessel sprouting at 0.1 uM administered from 24 hrs post fertilization and measured after 72 hrs by fluorescence microscopy relative to control. It is filed as functional. Also noted: scale not given: the % may be the effect or the level left. A digest of the protocol:
as §1

Assay [12] relates to PC-3. Put plainly: Induction of apoptosis in human PC3 cells assessed as mitochondrial membrane potential loss incubated for 48 hrs by JC1 staining based fluorescence microscopy. Format: functional, cell-based. A digest of the protocol: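 PC-3 cells were plated at 5 × 10^5 cells/mL and incubated 48 h with […]. The medium was then replaced with fresh medium containing JC-1 for 20 min. After three PBS washes, red and green fluorescence was imaged, and depolarisation was read as a rise in the green/red ratio.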

The subject of assay [13] is PC-3. Put plainly: Induction of apoptosis in human PC3 cells assessed as nuclei fragmentation incubated for 48 hrs by […] staining based fluorescence microscopy. Format: functional, cell-based. A digest of the protocol:
as §3

In assay [14] the test system is PC-3. Put plainly: Cell cycle arrest in human PC3 cells assessed as accumulation in G0/G1 phase at 1 uM incubated for 48 hrs by propidium iodide based flow cytometry (reference value: 51.3 %). It is filed as functional. On the technique in general: Flow cytometry measures light scatter and fluorescence of single cells or particles in a stream.
For assay [15], the system named is PC-3. Briefly: Cell cycle arrest in human PC3 cells assessed as accumulation in G0/G1 phase incubated for 48 hrs by propidium iodide based flow cytometry. Format: functional.
In assay [16] the test system is PC-3. Briefly: Cell cycle arrest in human PC3 cells assessed as accumulation in G0/G1 phase at 3 uM incubated for 48 hrs by propidium iodide based flow cytometry (reference value: 51.3 %). It is filed as functional.
Assay [17] concerns PC-3. Briefly: Cell cycle arrest in human PC3 cells assessed as accumulation in G0/G1 phase at 5 uM incubated for 48 hrs by propidium iodide based flow cytometry (reference value: 51.3 %). It is filed as functional.
Assay [18] concerns PC-3. Put plainly: Induction of apoptosis in human PC3 cells assessed as necrotic cells at 5 uM incubated for 48 hrs by annexin V FITC and propidium iodide staining based flow cytometry (reference value: 1 %). It is filed as functional. A digest of the protocol: as §2
The subject of assay [19] is PC-3. Put plainly: Induction of apoptosis in human PC3 cells assessed as necrotic cells at 3 uM incubated for 48 hrs by annexin V FITC and propidium iodide staining based flow cytometry (reference value: 1 %). It is filed as functional. A digest of the protocol: as §2
Assay [20] concerns PC-3. Briefly: Cell cycle arrest in human PC3 cells assessed as reduction in S phase population at 1 uM incubated for 48 hrs by propidium iodide staining based flow cytometry. Format: functional.
For assay [21], the system named is Danio rerio. Briefly: Antiangiogenic activity in transgenic fli1a:EGFP-tagged zebrafish embryo assessed as reduction in intersegmental vessel sprouting administered from 24 hrs post fertilization and measured after 72 hrs by fluorescence microscopy. Format: functional, organism-based. A digest of the protocol:
as §1

Assay [22] relates to PC-3. Briefly: Induction of apoptosis in human PC3 cells incubated for 48 hrs by annexin V FITC and propidium iodide staining based flow cytometry. Format: functional, cell-based. A digest of the protocol:
as §2

Assay [23] relates to PC-3. Briefly: Induction of apoptosis in human PC3 cells assessed as viable cells at 1 uM incubated for 48 hrs by annexin V FITC and propidium iodide staining based flow cytometry (reference value: 95 %). It is filed as functional. The settings on record: PC-3, 48 h, read-out: Activity. A digest of the protocol:
as §2

The subject of assay [24] is PC-3. Briefly: Induction of apoptosis in human PC3 cells assessed as late apoptotic cells at 5 uM incubated for 48 hrs by annexin V FITC and propidium iodide staining based flow cytometry (reference value: 1.2 %). Format: functional. A digest of the protocol: as §2
Assay [25] concerns PC-3. Put plainly: Induction of apoptosis in human PC3 cells assessed as early apoptotic cells at 1 uM incubated for 48 hrs by annexin V FITC and propidium iodide staining based flow cytometry (reference value: 2.8 %). It is filed as functional. A digest of the protocol: as §2
The test system of assay [26] is PC-3. Put plainly: Cell cycle arrest in human PC3 cells assessed as reduction in G2/M phase population at 1 uM incubated for 48 hrs by propidium iodide staining based flow cytometry. Format: functional.
The test system of assay [27] is U-87 MG. Put plainly: Cytotoxicity against human U87MG cells assessed as reduction in cell viability incubated for 72 hrs by MTT assay.
Assay [28] concerns Danio rerio. Briefly: Antiangiogenic activity in transgenic fli1a:EGFP-tagged zebrafish embryo assessed as reduction in intersegmental vessel sprouting at 1 uM administered from 24 hrs post fertilization and measured after 72 hrs by fluorescence microscopy relative to control. It is filed as functional. Details: scale not given: the % may be the effect or the level left. A digest of the protocol:
as §1

Assay [29] has as its system PC-3. Put plainly: Induction of apoptosis in human PC3 cells assessed as late apoptotic cells at 3 uM incubated for 48 hrs by annexin V FITC and propidium iodide staining based flow cytometry (reference value: 1.2 %). Format: functional. A digest of the protocol: as §2
For assay [30], the system named is PC-3. The settings on record: Homo sapiens, 3 uM.
For assay [31], the system named is PC-3. Briefly: Induction of apoptosis in human PC3 cells assessed as early apoptotic cells at 3 uM incubated for 48 hrs by annexin V FITC and propidium iodide staining based flow cytometry (reference value: 2.8 %). Format: functional. A digest of the protocol: as §2
Assay [32] relates to PC-3. Briefly: Induction of apoptosis in human PC3 cells assessed as necrotic cells at 1 uM incubated for 48 hrs by annexin V FITC and propidium iodide staining based flow cytometry (reference value: 1 %). It is filed as functional. A digest of the protocol: as §2
The test system of assay [33] is PC-3. Briefly: Induction of apoptosis in human PC3 cells assessed as late apoptotic cells at 1 uM incubated for 48 hrs by annexin V FITC and propidium iodide staining based flow cytometry (reference value: 1.2 %). Format: functional. A digest of the protocol: as §2
The test system of assay [34] is PC-3. Briefly: Induction of apoptosis in human PC3 cells at incubated for 48 hrs by […] staining based fluorescence microscopy. It is filed as functional, cell-based. A digest of the protocol: as §3
Assay [35] relates to PC-3. Briefly: Induction of apoptosis in human PC3 cells assessed as viable cells at 3 uM incubated for 48 hrs by annexin V FITC and propidium iodide staining based flow cytometry (reference value: 95 %). Format: functional. To be noted: PC-3, 48 h, read-out: Activity. A digest of the protocol:
as §2

For assay [36], the system named is A549. Briefly: Cytotoxicity against human A549 cells assessed as reduction in cell viability incubated for 72 hrs by MTT assay. To be noted: A549, 72 h.
The subject of assay [37] is PC-3. Briefly: Induction of apoptosis in human PC3 cells assessed as early apoptotic cells at 5 uM incubated for 48 hrs by annexin V FITC and propidium iodide staining based flow cytometry (reference value: 2.8 %). It is filed as functional. A digest of the protocol: as §2

Regarding `CNC(=O)c1ccccc1Sc1ccc2c(/C=C/c3ccccn3)n[nH]c2c1` [AXITINIB], the Activity in assay [1] is 63.1 - 90.4%.
On to `O=C(Nc1nc2ccc(Cl)cc2s1)c1cn(-c2ccccc2)nc1-c1ccc(F)cc1`, for which, in assay [2], the inhibition – broadly, the drop in the measured response relative to a control, in per cent – at 5 µM was 100%. Besides, the viability at 5 µM in assay [3] amounted to 70.9%. Further, the pIC50 (usually the IC50 on a negative log10 scale, so that one unit is a factor of ten) in [4] was 5.48; in [6] it was 4.34; in assay [8], 5.50; in [27], 5.17; in assay [36], 5.41. The Activity result in assay [5] is “Dose-dependent effect”; in assay [9], 47.3%; in assay [11], 16%; in assay [12], “Dose-dependent effect”; in assay [13], “Dose-dependent effect”; in assay [14] it was 65.5%. Also, the Activity entry in [15] was “Dose-dependent effect”; in assay [16], 74.8%; in assay [17], 81.4%; in assay [18] it was 2.8%; in [19] it was 2.1%; in [21], “Dose-dependent effect”. Also, the Activity entry in [22] was “Dose-dependent effect”; in assay [24], 9.6%; in [25], 10.4%; in assay [28], 54.5%; in assay [29] it was 6.9%; in [31], 13.8%. The Activity in [32] is 1.1%; in assay [33], 3.7%; in assay [34] it was “Dose-dependent effect”; in assay [37], 16.7%. In addition, the inhibition entry in assay [7], in assay [10] and in assay [30] was “Active” in each case. Further, the outcome in assay [20] and in assay [26] was Active. The viability at 1 µM in assay [23] stood at 84.8%. In addition, in [35], the viability at 3 µM is 77.2%.
